Test results from ChEMBL document CHEMBL4622992, “New Polyaminoisoprenyl Antibiotics Enhancers against Two Multidrug-Resistant Gram-Negative Bacteria from Enterobacter and Salmonella Species” (J Med Chem, 2020).
≈ marks a conversion by molar mass, not a printed value. Calls of active or inactive are those of the source. The calls are words filed in the database; no cut-off is given here. Where a SMILES comes first, the peptide text is derived from it. Bridges are numbered along the chain shown (N, C = ends). [ ]: non-standard residue; d: D form. The star is where a group is joined. X1 = CC[C@H](C)CCCCC(=O)*; βNA = c1ccc2cc(N*)ccc2c1; Dab = NCC[C@H](N)C(=O)O

Assays:
[1] = Toxicity in BALB/cByJ mouse assessed as induction of toxic signs at 50 uM, ip measured after 48 hrs; type: organism-based; settings: in vivo
Salmonella typhimurium [2] = assay: Potentiation of nalidixic acid-induced antibacterial activity against Salmonella enterica subsp. enterica serovar Typhimurium BN10055 assessed as ratio of the nalidixic acid alone MIC to […] in presence of MIC/4 level of compound incubated for 18 hrs; type: functional
Method in brief: (§1)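 Broth microdilution in MH broth, 10^5 CFU inoculum, two-fold antibiotic dilutions, with or without compound at MIC/4. MIC is the lowest concentration with no visible growth after 18 h at 37°C. Gain is antibiotic MIC alone divided by MIC with compound. MICs repeated in at least three independent experiments; up to 5% DMSO.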

Klebsiella aerogenes [3] = assay: Induction of outer cell membrane permeabilization in Enterobacter aerogenes Ea289 assessed as induction of nitrocefin hydrolysis at 100 uM measured during initial 200 secs; type: organism-based
Method in brief: (§2)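 Cells at OD600 0.25 in phosphate buffer (20 mM K2HPO4, 1 mM MgCl2, pH 7.0) with 5 μM CCCP, mixed with nitrocefin 50 μg/mL, then compound at 100 μM. Periplasmic β-lactamase hydrolysis followed by absorbance at 490 nm every 30 s at 37°C.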

Salmonella typhimurium [4] = assay: Potentiation of erythromycin-induced antibacterial activity against Salmonella enterica subsp. enterica serovar Typhimurium BN10055 assessed as ratio of the erythromycin alone MIC to erythromycin MIC in presence of MIC/4 level of compound incubated for 18 hrs; type: functional; method in brief: as §1
[5] = Toxicity in BALB/cByJ mouse assessed as effect on mouse survival at 50 uM, ip measured after 48 hrs; type: organism-based; settings: in vivo
Klebsiella aerogenes [6] = assay: Potentiation of chloramphenicol-induced antibacterial activity against Enterobacter aerogenes Ea289 assessed as ratio of the chloramphenicol alone MIC to […] in presence of MIC/4 level of compound incubated for 18 hrs; type: functional; method in brief: as §1
[7] = Toxicity in CHO cells assessed as reduction in cell viability incubated for 24 hrs by WST1 assay; type: cell-based; settings: Chinese hamster (Cricetulus griseus)
Method in brief: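 CHO-K1 cells in McCoy's 5A with 10% FCS, exposed in triplicate to 30–1200 μM compound for 24 h at 37°C. After PBS washes, 30 min in medium with 10% WST-1; absorbance at 450 nm. IC50 is the concentration giving 50% loss of viable cells.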

[8] = Toxicity index, ratio of IC50 for toxicity in CHO cells to concentration of test compound causing at least 8 times decrease of MIC of almost 3 antibiotics (chloramphenicol/nalidixic acid/doxycycline/erythromycin ) against Enterobacter aerogenes Ea289; type: cell-based; settings: hamster, pooled result: one value given for 2 cell lines, strains, targets or settings
Klebsiella aerogenes [9] = assay: Inhibition of AcrAB-TolC in Enterobacter aerogenes Ea289 assessed as retention of 1,2'diNA dye within bacterial membranes at 100 uM relative to control; parameters: scale not given: the % may be the effect or the level left
Method in brief: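 Stationary-phase cells at OD600 0.25 in potassium phosphate buffer pH 7.0 with CCCP 5 µM, loaded overnight with 1,2'-diNA 32 µM at 37°C, washed, compound added at 100 µM. Glucose 50 mM added at 300 s to energize efflux. Fluorescence (ex 370/em 420 nm) read every 30 s at 37°C; PAβN 100 µM as reference.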

Klebsiella aerogenes [10] = assay: Induction of outer cell membrane permeabilization in Enterobacter aerogenes Ea289 assessed as induction of H33342 dye penetration at 100 uM; type: organism-based
Klebsiella aerogenes [11] = assay: Induction of cell transmembrane potential disruption in Enterobacter aerogenes Ea289 assessed as membrane potential by measuring fluorescence level at 100 uM by [DiSC3(5)] based assay (reference value: 0.2%)
Klebsiella aerogenes [12] = assay: Potentiation of chloramphenicol-induced antibacterial activity against Enterobacter aerogenes Ea289 assessed as efficiency index by measuring sum of gain factor for each test compound reported for chloramphenicol/nalidixic acid/doxycycline/erythromycin and divided by concentration of test compound; type: functional; settings: pooled result: one value given for 2 cell lines, strains, targets or settings
Method in brief: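 Gain factors (antibiotic MIC alone / MIC with compound at MIC/4; broth dilution, 18 h, 37°C) for erythromycin, doxycycline, nalidixic acid and chloramphenicol are summed, then divided by the compound concentration used in the assay.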

Klebsiella aerogenes [13] = assay: Potentiation of erythromycin-induced antibacterial activity against Enterobacter aerogenes Ea289 assessed as ratio of the erythromycin alone MIC to erythromycin MIC in presence of MIC/4 level of compound incubated for 18 hrs
Klebsiella aerogenes [14] = assay: Potentiation of nalidixic acid-induced antibacterial activity against Enterobacter aerogenes Ea289 assessed as ratio of the nalidixic acid alone MIC to nalidixic acid MIC in presence of MIC/4 level of compound incubated for 18 hrs
Klebsiella aerogenes [15] = assay: Potentiation of doxycycline-induced antibacterial activity against Enterobacter aerogenes Ea289 assessed as ratio of the doxycycline alone MIC to doxycycline MIC in presence of MIC/4 level of compound incubated for 18 hrs; type: functional; method in brief: as §1
Salmonella typhimurium [16] = assay: Potentiation of doxycycline-induced antibacterial activity against Salmonella enterica subsp. enterica serovar Typhimurium BN10055 assessed as ratio of the doxycycline alone MIC to doxycycline MIC in presence of MIC/4 level of compound incubated for 18 hrs; type: functional; method in brief: as §1
Salmonella typhimurium [17] = assay: Potentiation of chloramphenicol-induced antibacterial activity against Salmonella enterica subsp. enterica serovar Typhimurium BN10055 assessed as ratio of the chloramphenicol alone MIC to […] in presence of MIC/4 level of compound incubated for 18 hrs; type: functional; method in brief: as §1
Salmonella typhimurium [18] = assay: Potentiation of doxycycline-induced antibacterial activity against Salmonella typhimurium assessed as mouse survival rate at 0.5 mg/kg, ip co-treated with 64 mg/kg for doxycycline (reference value: 0%); type: functional, Salmonella enterica subsp. enterica serovar Typhimurium
Method in brief: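 Female BALB/cByJ mice, 5-6 weeks, anaesthetized with sevoflurane, infected ip with 200 µL of S. Typhimurium at 10² CFU/mL. Daily dosing with saline, doxycycline 64 mg/kg alone, or doxycycline 64 mg/kg plus 0.5 mg/kg compound. Mice weighed daily; sacrificed at day 1 (n=3), 3 (n=3) or 7 (n=6).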

Klebsiella aerogenes [19] = assay: Induction of outer cell membrane permeabilization in Enterobacter aerogenes Ea289 assessed as induction of nitrocefin hydrolysis at 100 uM incubated for 15 mins; type: organism-based; method in brief: as §2
Klebsiella aerogenes [20] = assay: Antibacterial activity against Enterobacter aerogenes Ea289 containing deltaacrB mutant assessed as inhibition of bacterial growth incubated for 18 hrs; type: organism-based
Method in brief: (§3)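 Broth microdilution per CA-SFM in MH broth; inoculum 10⁵ CFU in 200 µL with two-fold serial dilutions; compounds dissolved in DMSO, up to 5% DMSO on bacteria. MIC = lowest concentration with no visible growth after 18 h at 37°C. Repeated at least three times independently.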

Klebsiella aerogenes [21] = assay: Antibacterial activity against Enterobacter aerogenes Ea289 assessed as inhibition of bacterial growth incubated for 18 hrs; type: organism-based; method in brief: as §3
Salmonella typhimurium [22] = assay: Antibacterial activity against Salmonella enterica subsp. enterica serovar Typhimurium BN10055 assessed as inhibition of bacterial growth incubated for 18 hrs; type: organism-based; method in brief: as §3
Salmonella typhimurium [23] = assay: Antibacterial activity against Salmonella enterica subsp. enterica serovar Typhimurium BN10055 containing deltaacrB mutant assessed as inhibition of bacterial growth incubated for 18 hrs; type: organism-based; method in brief: as §3

| Compound | Ratio (Salmonella typhimurium [2]) | Ratio (Salmonella typhimurium [4]) | Ratio (Klebsiella aerogenes [6]) | IC50 at 24 h [7] | selectivity ratio [8] | Activity_index (Klebsiella aerogenes [12]) | Ratio (Klebsiella aerogenes [13]) | Ratio (Klebsiella aerogenes [14]) | Ratio (Klebsiella aerogenes [15]) | Ratio (Salmonella typhimurium [16]) | Ratio (Salmonella typhimurium [17]) | other results |
| --- | --- | --- | --- | --- | --- | --- | --- | --- | --- | --- | --- | --- |
| CC(C)=CCCC(C)=CCNCCCN(CCCN)CCCN | 128 | 4 | 8 | 127 µM | 16.2 | 3.65 | 16 | 8 | 32 | 16 | 16 | Activity [1]: Non-Toxic; Activity (Klebsiella aerogenes [3]): inactive; Activity [5]: Non-Toxic; Activity (Klebsiella aerogenes [9]): 68%; Activity (Klebsiella aerogenes [10]): Active; Activity (Klebsiella aerogenes [11]): 1%; Survival (Salmonella typhimurium [18]): 43%; Activity (Klebsiella aerogenes [19]): Active |
| CC(C)=CCC/C(C)=C\CCC(C)=CCNCCNCCNCCNCCNCCN | 32 | 2 | 4 | 41.7 µM | 10.7 | 2.88 | 4 | 8 | 16 | 16 | 8 | MIC (Klebsiella aerogenes [20]): 7.8 µM (≈ 3.41 µg/mL) |
| N=C(N)NCCC[C@H](NC(=O)[C@@H](N)Cc1ccccc1)C(=O)Nc1ccc2ccccc2c1 [PABETAN] (H-Phe-Arg-βNA) | 64 | 8 | 16 | – | – | – | 8 | 8 | 16 | 16 | 8 | Activity (Klebsiella aerogenes [9]): 25% |
| CC(C)=CCC/C(C)=C\CCC(C)=CCNCCCNCCCN | 64 | 8 | 8 | 30.2 µM | 3.86 | 3.58 | 64 | 8 | 32 | 32 | 8 | – |
| CC(C)=CCC/C(C)=C\CCC(C)=CCNCCCNCCCCNCCCN | 64 | – | 16 | 143 µM | 9.15 | 1.61 | 8 | 32 | 16 | 8 | 32 | – |
| CC(C)=CCC/C(C)=C\CCC(C)=CCNCCCN(CCCN)CCCN | 128 | 1 | 32 | > 150 µM | 19.2 | 3.54 | 4 | 16 | 16 | 8 | 16 | – |
| CC(C)=CCC/C(C)=C\CCC(C)=CCNCCNCCNCCNCCN | 16 | 1 | 8 | 43.5 µM | 5.37 | 1.49 | 8 | 16 | 32 | 4 | 8 | – |
| CC(C)=CCCC(C)=CCNCCCN(C)CCCN | 32 | – | 16 | > 150 µM | 0.06 | 0.01 | 32 | 8 | 16 | 16 | 16 | – |
| CC(C)=CCCC(C)=CCNCCNCCNCCNCCNCCN | 16 | – | 8 | > 150 µM | 0.06 | 0 | 1 | 4 | 2 | 4 | 8 | MIC (Klebsiella aerogenes [21]): > 500 µM; MIC (Salmonella typhimurium [22]): > 500 µM |
| CCN(CC)CCCNCCCNCC=C(C)CCC=C(C)C | 64 | 8 | 16 | 30.9 µM | 1.98 | 1.66 | 32 | 8 | 32 | 32 | 16 | – |
| CC[C@H](C)CCCCC(=O)N[C@@H](CCN)C(=O)N[C@H](C(=O)N[C@@H](CCN)C(=O)N[C@H]1CCNC(=O)[C@H]([C@@H](C)O)NC(=O)[C@H](CCN)NC(=O)[C@H](CCN)NC(=O)[C@H](CC(C)C)NC(=O)[C@@H](Cc2ccccc2)NC(=O)[C@H](CCN)NC1=O)[C@@H](C)O (X1-[Dab]T[Dab][Dab][Dab][dF]L[Dab][Dab]T; lactam 4-C) | – | – | – | – | – | – | – | – | – | – | – | Activity (Klebsiella aerogenes [11]): 14% |
| CC(C)=CCC/C(C)=C\CCC(C)=CCNCCCN(C)CCCN | 128 | 8 | 8 | 10.5 µM | 1.34 | 7.17 | 128 | 32 | 64 | 64 | 16 | – |
| CC(C)=CCC/C(C)=C\CCC(C)=CCNCCCCCCCCCCCCN | 8 | 2 | 2 | 25.3 µM | – | – | 1 | 1 | 2 | 8 | 4 | MIC (Klebsiella aerogenes [20]): 7.8 µM (≈ 3.16 µg/mL); MIC (Salmonella typhimurium [23]): 3.9 µM (≈ 1.58 µg/mL) |
| CC(C)=CCCC(C)=CCNCCNCCNCCN | 16 | – | 8 | > 150 µM | 0.06 | 0 | – | 2 | – | – | 4 | MIC (Klebsiella aerogenes [21]): > 500 µM; MIC (Salmonella typhimurium [22]): > 500 µM |
| CC(C)=CCCC(C)=CCNCCCNCCCCNCCCN | 64 | 2 | 8 | > 150 µM | 4.8 | 0.57 | 4 | 16 | 16 | 16 | 16 | – |
